Reference: ChEMBL document CHEMBL5712078, “BRD9 Inhibition, Alone or in Combination with Cytostatic Compounds as a Therapeutic Approach in Rhabdoid Tumors” (Int J Mol Sci, 2017)
pIC50: −log10 of the molar value. Active and inactive are the calls of the source. The calls are words filed in the database; no cut-off is given here.

Columns and labels:
[1] = system: BT-12; experiment: Induction of apoptosis in human BT-12 cells assessed as necrotic cells at 10 uM incubated for 72 hrs by flow cytometry analysis (reference value: 10.1+/-2.2%); format: functional
Summary of the method: (§1)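 Annexin V/PI flow assay. G401 at 10,000 cells/mL and BT12 or Chla266 at 30,000 cells/mL were seeded in 12-well plates. Next day medium was replaced with medium holding I-BRD9 or BI-9564 at 0, 5, 10 or 20 µM final for 72 h. Cells were washed in PBS, stained with FITC-Annexin V and propidium iodide for 15 min in the dark at room temperature, then read by flow cytometry. Percentage of dead cells, n ≥3, mean ± SD, one-way ANOVA versus control.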

[2] = system: G-401; experiment: Anti-proliferative activity against human G-401 cells assessed as cell viability incubated for 144 hrs by MTT assay; format: functional, cell-based; settings: G-401, 144 h
Summary of the method: (§2)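 MTT proliferation assay. Cells were seeded at 3000 (BT16, KD, G401) or 5000 (BT12, Chla266) cells per well and drug was added after 24 h, final 0.001–100 µM. Read at 72 or 144 h; 144 h wells got fresh medium and drug on day 3. MTT for 3 h, formazan dissolved in isopropanol/0.04 N HCl, absorbance at 570/630 nm. Technical triplicates, ≥3 independent runs, IC50 derived.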

[3] = system: BT-12; experiment: Induction of apoptosis in human BT-12 cells assessed as necrotic cells at 5 uM incubated for 72 hrs by flow cytometry analysis (reference value: 10.1+/-2.2%); format: functional; summary of the method: as §1
[4] = Anti-proliferative activity against human BT-16 cells assessed as cell viability incubated for 72 hrs by MTT assay; format: functional, cell-based; settings: BT-16, 72 h; summary of the method: as §2
[5] = system: BT-12; experiment: Induction of apoptosis in human BT-12 cells assessed as necrotic cells at 20 uM incubated for 72 hrs by flow cytometry analysis (Rvb=10.1+/-2.2%); format: functional; summary of the method: as §1
[6] = system: G-401; experiment: Induction of apoptosis in human G-401 cells assessed as necrotic cells incubated for 72 hrs by flow cytometry analysis; format: functional, cell-based; settings: dose 5-20 µM; summary of the method: as §1
[7] = system: CHLA-266; experiment: Induction of apoptosis in human CHLA-266 cells assessed as necrotic cells incubated for 72 hrs by flow cytometry analysis; format: functional, cell-based; settings: dose 5-20 µM; summary of the method: as §1
[8] = system: G-401; experiment: Induction of apoptosis in human G-401 cells assessed as necrotic cells at 20 uM incubated for 72 hrs by flow cytometry analysis (Rvb= 6.2+/-0.8 %); format: functional; summary of the method: as §1
[9] = system: CHLA-266; experiment: Cytotoxicity against human CHLA-266 cells assessed as change in cell viability at 5 to 20 uM treated for 72 hrs; format: functional, cell-based; settings: dose 5-20 µM; summary of the method: as §1
[10] = system: G-401; experiment: Induction of cell cycle arrest in human G-401 cells assessed as accumulation of cells at G1 phase at 10 uM incubated for 72 hrs by flow cytometry analysis (reference value: 51.7+/-2%); format: functional
Summary of the method: (§3)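 72 h DAPI flow-cytometry cell-cycle assay. Chla266 in IMDM/20% FBS seeded at 30,000 cells/mL; G401 in DMEM/10% FBS at 10,000 cells/mL; 1 mL/well, 37 °C, 5% CO2. Next day the medium was replaced with inhibitor at final 0, 5, 10 or 20 µM. Cells were harvested, PBS-washed, and the G1 percentage was read. n ≥ 3, mean ± SD, one-way ANOVA vs control.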

[11] = system: CHLA-266; experiment: Induction of cell cycle arrest in human CHLA-266 cells assessed as accumulation of cells at G1 phase at 20 uM incubated for 72 hrs by flow cytometry analysis (reference value: 74.1+/-3.2%); format: functional
Summary of the method: (§4)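 Cell cycle. Seeding and 72 h treatment as for the apoptosis assay, with I-BRD9 or BI-9564 at 0, 5, 10 or 20 µM final. A 100 µL cell suspension was stained with DAPI and read by flow cytometry. Percentage of cells in G1, n ≥3, mean ± SD, one-way ANOVA versus control.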

[12] = system: G-401; experiment: Induction of apoptosis in human G-401 cells assessed as necrotic cells at 10 uM incubated for 72 hrs by flow cytometry analysis (Rvb= 6.2+/-0.8 %); format: functional; summary of the method: as §1
[13] = system: BT-12; experiment: Induction of cell cycle arrest in human BT-12 cells assessed as accumulation of cells at G1 phase at 5 uM incubated for 72 hrs by flow cytometry analysis (reference value: 65+/-3.9%); format: functional; summary of the method: as §4
[14] = system: BT-12; experiment: Induction of apoptosis in human BT-12 cells assessed as necrotic cells incubated for 72 hrs by flow cytometry analysis; format: functional, cell-based; settings: dose 5-20 µM; summary of the method: as §1
[15] = system: G-401; experiment: Induction of cell cycle arrest in human G-401 cells assessed as accumulation of cells at G1 phase at 5 uM incubated for 72 hrs by flow cytometry analysis (reference value: 51.7+/-2%); format: functional; summary of the method: as §3
[16] = system: CHLA-266; experiment: Induction of apoptosis in human CHLA-266 cells assessed as necrotic cells at 20 uM incubated for 72 hrs by flow cytometry analysis (Rvb= 5.4+/-1.0 %); format: functional; summary of the method: as §1
[17] = system: G-401; experiment: Induction of apoptosis in human G-401 cells assessed as necrotic cells at 5 uM incubated for 72 hrs by flow cytometry analysis (Rvb= 6.2+/-0.8 %); format: functional; summary of the method: as §1
[18] = system: BT-12; experiment: Induction of cell cycle arrest in human BT-12 cells assessed as accumulation of cells at G1 phase at 20 uM incubated for 72 hrs by flow cytometry analysis (reference value: 65+/-3.9%); format: functional; summary of the method: as §4
[19] = Anti-proliferative activity against human KD cells assessed as cell viability incubated for 72 hrs by MTT assay; format: functional, cell-based; summary of the method: as §2
[20] = system: G-401; experiment: Anti-proliferative activity against human G-401 cells assessed as cell viability incubated for 72 hrs by MTT assay; format: functional, cell-based; settings: G-401, 72 h; summary of the method: as §2
[21] = system: CHLA-266; experiment: Induction of cell cycle arrest in human CHLA-266 cells assessed as accumulation of cells at G1 phase incubated for 72 hrs by flow cytometry analysis; format: functional, cell-based; settings: dose 5-20 µM; summary of the method: as §3
[22] = system: G-401; experiment: Induction of cell cycle arrest in human G-401 cells assessed as accumulation of cells at G1 phase incubated for 72 hrs by flow cytometry analysis; format: functional, cell-based; settings: dose 5-20 µM; summary of the method: as §3
[23] = system: CHLA-266; experiment: Induction of cell cycle arrest in human CHLA-266 cells assessed as accumulation of cells at G1 phase at 10 uM incubated for 72 hrs by flow cytometry analysis (Rvb =74.1+/-3.2%); format: functional; summary of the method: as §4
[24] = system: CHLA-266; experiment: Anti-proliferative activity against human CHLA-266 cells assessed as cell viability incubated for 72 hrs by MTT assay; format: functional, cell-based; settings: CHLA-266, 72 h; summary of the method: as §2
[25] = system: CHLA-266; experiment: Induction of apoptosis in human CHLA-266 cells assessed as necrotic cells at 10 uM incubated for 72 hrs by flow cytometry analysis (Rvb= 5.4+/-1.0 %); format: functional; summary of the method: as §1
[26] = system: BT-12; experiment: Anti-proliferative activity against human BT-12 cells assessed as cell viability incubated for 144 hrs by MTT assay; format: functional, cell-based; settings: BT-12, 144 h; summary of the method: as §2
[27] = system: CHLA-266; experiment: Anti-proliferative activity against human CHLA-266 cells assessed as cell viability incubated for 144 hrs by MTT assay; format: functional, cell-based; settings: CHLA-266, 144 h; summary of the method: as §2
[28] = system: BT-12; experiment: Induction of cell cycle arrest in human BT-12 cells assessed as accumulation of cells at G1 phase incubated for 72 hrs by flow cytometry analysis; format: functional, cell-based; settings: dose 5-20 µM; summary of the method: as §4
[29] = system: BT-12; experiment: Anti-proliferative activity against human BT-12 cells assessed as cell viability incubated for 72 hrs by MTT assay; format: functional, cell-based; settings: BT-12, 72 h; summary of the method: as §2
[30] = system: BT-12; experiment: Induction of cell cycle arrest in human BT-12 cells assessed as accumulation of cells at G1 phase at 10 uM incubated for 72 hrs by flow cytometry analysis (reference value: 65+/-3.9%); format: functional; summary of the method: as §4
[31] = Anti-proliferative activity against human KD cells assessed as cell viability incubated for 144 hrs by MTT assay; format: functional, cell-based; summary of the method: as §2
[32] = system: CHLA-266; experiment: Induction of apoptosis in human CHLA-266 cells assessed as necrotic cells at 5 uM incubated for 72 hrs by flow cytometry analysis (Rvb= 5.4+/-1.0%); format: functional; summary of the method: as §1
[33] = system: CHLA-266; experiment: Induction of cell cycle arrest in human CHLA-266 cells assessed as accumulation of cells at G1 phase at 5 uM incubated for 72 hrs by flow cytometry analysis (reference value: 74.1+/-3.2%); format: functional; summary of the method: as §4

## COc1cc(-c2cn(C)c(=O)c3cnccc23)c(OC)cc1CN(C)C
[1]
  Activity: 15.9%
[2]
  pIC50: 4.97
[3]
  Activity: 14.2%
[4]
  pIC50: 4.80
[5]
  Activity: 17.3%
[6]
  Activity: Dose-Dependent Effect
[7]
  Activity: Dose-Dependent Effect
[8]
  Activity: 7.6%
[9]
  Activity: Active
[10]
  Activity: 59.5%
[11]
  Activity: 83.6%
[12]
  Activity: 7.3%
[13]
  Activity: 73.1%
[14]
  Activity: Dose-Dependent Effect
[15]
  Activity: 57.6%
[16]
  Activity: 12.9%
[17]
  Activity: 6.8%
[18]
  Activity: 78.9%
[19]
  pIC50: 4.65
[20]
  pIC50: 4.90
[21]
  Activity: Dose-Dependent Effect
[22]
  Activity: Dose-Dependent Effect
[23]
  Activity: 81.2%
[24]
  pIC50: < 4.00
[25]
  Activity: 11%
[26]
  pIC50: 4.76
[27]
  pIC50: 4.47
[28]
  Activity: Dose-Dependent Effect
[29]
  pIC50: < 4.00
[30]
  Activity: 74%
[31]
  pIC50: 4.97
[32]
  Activity: 10%
[33]
  Activity: 80%
